The term IC50 denotes the concentration that inhibits the measured activity by half.

Assay [1] is described as follows: Inhibition of HIF1 (unknown origin) expressed in HEK293 cells assessed as reduction in hypoxia-induced HIF1 activation pre-incubated for 1 hrs before hypoxia exposure for 24 hrs by luciferase reporter gene assay. The format is cell-based. Conditions: Homo sapiens. A digest of the protocol:
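HEK293 cells stably carrying HRE reporter plasmid p2.1, seeded at 8.0×10^4 per well and grown 24 h in normoxia. Medium changed to fresh medium with 0.25% DMSO and a range of compound concentrations for 1 h, then 24 h at 1% O2 or normoxia. Luciferase activity normalised to protein content. IC50 as mean ± SD, n = 3.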
(Reporter assays use an easily measured gene product as a stand-in for the process of interest.)

Assay [2] relates to MCF7. Nature of the assay: Cytotoxicity against human MCF7 cells assessed as reduction in cell viability incubated for 24 hrs by MTT assay. The format is functional, cell-based. The following applies: MCF7, 24 h. Summed up:
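MCF-7 cells seeded at 8.0×10^3 per well and treated with compound for 24 h. MTT 0.5 mg/mL added for 4 h at 37 °C after medium exchange, then DMSO lysis and absorbance at 570 nm. IC50 as mean ± SD, n = 3.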

Assay [3] in a line: Retardation factor of the compound.

Regarding `CC(C)[C@H]1C(=O)OC[C@@H](NC(=O)CNC(=O)c2cnc3ccccc3n2)C(=O)N[C@@H](C)C(=O)N(C)[C@H]2CSSC[C@@H](C(=O)N1C)N(C)C(=O)[C@H](C)NC(=O)[C@H](NC(=O)CNC(=O)c1cnc3ccccc3n1)COC(=O)[C@H](C(C)C)N(C)C2=O`, the IC50 in assay [1] is above 100 µM; in assay [2], 13.6 µM. Also, the Rm in assay [3] is -0.05.

Turning to `CC(C)[C@H]1C(=O)OC[C@@H](NC(=O)c2cnc3ccccc3n2)C(=O)N[C@@H](C)C(=O)N(C)[C@@H](CS)C(=O)N(C)[C@@H](C(C)C)C(=O)OC[C@@H](NC(=O)c2cnc3ccccc3n2)C(=O)N[C@@H](C)C(=O)N(C)[C@@H](CS)C(=O)N1C`, the IC50 in assay [1] stood at 0.0323 µM; in assay [2] it was 2.7 µM. For the same molecule, in assay [3], the Rm was 0.28.

As for `CC[C@H](C)[C@H]1C(=O)OC[C@@H](NC(=O)c2cnc3ccccc3n2)C(=O)N[C@@H](C)C(=O)N(C)[C@H]2CSSC[C@@H](C(=O)N1C)N(C)C(=O)[C@H](C)NC(=O)[C@H](NC(=O)c1cnc3ccccc3n1)COC(=O)[C@H](C(C)C)N(C)C2=O`, the IC50 is 0.0555 µM in assay [1] and 4.1 µM in assay [2]. In assay [3], the Rm was found to be 0.39.

Consider `CC[C@H](C)[C@H]1C(=O)OC[C@@H](NC(=O)c2cnc3ccccc3n2)C(=O)N[C@@H](C)C(=O)N(C)[C@H]2CSSC[C@@H](C(=O)N1C)N(C)C(=O)[C@H](C)NC(=O)[C@H](NC(=O)c1cnc3ccccc3n1)COC(=O)[C@H]([C@@H](C)CC)N(C)C2=O`, for which the half-maximal inhibitory concentration (IC50) came to 0.06 µM in assay [1] and 4 µM in assay [2]. For the same molecule, the Rm in assay [3] came out at 0.45.

With `CC(C)[C@H]1C(=O)OC[C@@H](NC(=O)c2cnc3ccccc3n2)C(=O)N[C@@H](C)C(=O)N(C)[C@H]2CSSC[C@@H](C(=O)N1C)N(C)C(=O)[C@H](C)NC(=O)[C@H](NC(=O)c1cnc3ccccc3n1)COC(=O)[C@@H](C(C)C)N(C)C2=O`, the IC50 in assay [1] amounted to 2 µM; in assay [2], 24.3 µM. Also, in assay [3], the Rm came to 0.24.

Take `CC(=O)SC[C@H]1C(=O)N(C)[C@@H](C(C)C)C(=O)OC[C@@H](NC(=O)c2cnc3ccccc3n2)C(=O)N[C@@H](C)C(=O)N(C)[C@@H](CSC(C)=O)C(=O)N(C)[C@@H](C(C)C)C(=O)OC[C@@H](NC(=O)c2cnc3ccccc3n2)C(=O)N[C@@H](C)C(=O)N1C`: the IC50 in assay [1] is 0.235 µM; in assay [2] it was 8.7 µM. In assay [3], the Rm stood at 0.23.

Take `CC(C)[C@H]1C(=O)OC[C@@H](NC(=O)c2cnc3ccccc3n2)C(=O)N[C@@H](C)C(=O)N(C)[C@H]2CSC(C)(C)SC[C@@H](C(=O)N1C)N(C)C(=O)[C@H](C)NC(=O)[C@H](NC(=O)c1cnc3ccccc3n1)COC(=O)[C@H](C(C)C)N(C)C2=O`: the IC50 in assay [1] is 0.0252 µM; in assay [2], 5.9 µM. Moreover, in assay [3], the Rm came to 0.31.

As to `CC(C)[C@@H]1C(=O)OC[C@@H](NC(=O)c2cnc3ccccc3n2)C(=O)N[C@@H](C)C(=O)N(C)[C@H]2CSSC[C@@H](C(=O)N1C)N(C)C(=O)[C@H](C)NC(=O)[C@H](NC(=O)c1cnc3ccccc3n1)COC(=O)[C@@H](C(C)C)N(C)C2=O`, the IC50 in assay [1] worked out at 0.59 µM; in assay [2] it was 6.1 µM. In assay [3], this molecule had a Rm of 0.25.

As to `CSC[C@H]1C(=O)N(C)[C@@H](C(C)C)C(=O)OC[C@@H](NC(=O)c2cnc3ccccc3n2)C(=O)N[C@@H](C)C(=O)N(C)[C@@H](CSC)C(=O)N(C)[C@@H](C(C)C)C(=O)OC[C@@H](NC(=O)c2cnc3ccccc3n2)C(=O)N[C@@H](C)C(=O)N1C`, the results for the IC50 in assay [1] and in assay [2] were 0.222 µM and 4.3 µM, respectively. This molecule also returned a Rm in assay [3] of 0.34.

Turning to `CC(=O)N[C@@H]1COC(=O)[C@H](C(C)C)N(C)C(=O)[C@@H]2CSSC[C@@H](C(=O)N(C)[C@@H](C(C)C)C(=O)OC[C@@H](NC(C)=O)C(=O)N[C@@H](C)C(=O)N2C)N(C)C(=O)[C@H](C)NC1=O`, the IC50 in assay [1] was above 100 µM; in assay [2] it was 15.5 µM. The Rm in assay [3] is -0.3.

For the origin of these results see ChEMBL document CHEMBL4342497, “Design, Synthesis, and Conformation-Activity Study of Unnatural Bridged Bicyclic Depsipeptides as Highly Potent Hypoxia Inducible Factor-1 Inhibitors and Antitumor Agents” (J Med Chem, 2020).
